Paper PMC3310921 (Bioorganic & medicinal chemistry, 2010)
“And” between values parts separate entries of the source, which are not always exact repeats. Equal entries are not always repeated. “Also recorded” adds a separate entry of the source. Where two headings read alike, the source gives them in different places.

Legend:
mice [1] = conditions: recorded previously ref 25, cited from earlier work; for Neurotoxicity in mice (in words): 30, 100 and 300 mg/kg intraperitoneally, 0.5 and 4 h
mice [2] = experiment: Murine toxicity study; type: in vivo; conditions: for Neurotoxicity in mice (in words): 30, 100 and 300 mg/kg intraperitoneally, examined after 0.5 and 4 h
[3] = system: HSC-4 squamous cell carcinoma cells; conditions: read-out: CC50 HSC-4; human malignant cells; reported previously ref 27; cited from earlier work
[4] = system: HSC-2 squamous cell carcinoma cells; conditions: read-out: CC50 HSC-2, human malignant cells, cited from earlier work
mice [5] = conditions: cited from earlier work
[6] = system: HL-60 promyelocytic leukemia cells; conditions: read-out: CC50 HL-60, human malignant cells, cited from earlier work
[7] = Cytotoxicity, average of the three normal cells; type: cell-based; conditions: human, HGF, HPC and HPLF normal cells (average of the three)
How it was run: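 Human HGF gingival fibroblasts, HPC pulp cells and HPLF periodontal ligament fibroblasts were exposed to graded concentrations for 24 h, up to a maximum of 400 μM. CC50 is the concentration cutting viable cell number by 50%. It was read from dose–response curves from duplicate determinations, then averaged over the three normal cell types.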

HPC pulp cells = conditions: read-out: CC50 HPC; human normal cells; reported previously ref 26; cited from earlier work
[8] = system: HPLF periodontal ligament fibroblasts; conditions: read-out: CC50 HPLF; human normal cells; reported previously ref 26; cited from earlier work
HGF gingival fibroblasts = conditions: read-out: CC50 HGF; human normal cells; reported previously ref 26; cited from earlier work
HL-60 cells = experiment: Internucleosomal DNA fragmentation in HL-60 cells; type: cell-based, human; conditions: 6 h incubation
caspase-3 in HL-60 cells = experiment: Caspase-3 activation in HL-60 cells; type: cell-based, human; conditions: 5 h incubation
caspase-3 in HSC-2 cells = experiment: Caspase-3 activation in HSC-2 cells; type: cell-based, human; conditions: 5 h incubation
How it was run: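 HSC-2 cells, with HL-60 run in parallel, were exposed to the test compound for 5 h, then assayed for caspase-3 activation. The reference was UV irradiation at 6 J/m²/min for 1 min, followed by 3 h incubation. Values are from n = 3.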

HSC-2 cells = experiment: Internucleosomal DNA fragmentation in HSC-2 cells; type: cell-based, human; conditions: 6 h incubation
How it was run: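 After 6 h exposure of HSC-2 cells (HL-60 in parallel), cellular DNA was examined for internucleosomal laddering against a DNA molecular-weight marker.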

[9] = 100 mg/kg intraperitoneally, 0.5 h
[10] = 300 mg/kg intraperitoneally, 0.5 h

COc1cc(/C=C2\CCC/C(=C\c3ccc([N+](=O)[O-])cc3)C2=O)cc(OC)c1OC [Compound 3g]
Number of animals demonstrating neurological deficit/number of treated mice (mice [1]; [9]): 2/8
Neurotoxicity in mice (in words) (mice [1]): Marginal neurotoxicity

COc1cc(OC)c(OC)cc1/C=C1\CCC/C(=C\c2ccc([N+](=O)[O-])cc2)C1=O [Compound 5b, 6-(4-Nitrobenzylidene)-2-(2,4,5-trimethoxybenzylidene) cyclohexanone]
Number of animals demonstrating neurological deficit/number of treated mice (mice [2]; [9]): 1/8
Number of animals demonstrating neurological deficit/number of treated mice (mice [2]; [10]): 1/4
Neurotoxicity in mice (in words) (mice [2]): Marginal neurotoxicity

N[C@@H](Cc1ccc(N(CCCl)CCCl)cc1)C(=O)O [Melphalan, reference compound]
CC50 [3]: 81 µM
CC50 ([4]; reported previously ref 27): 35 µM
LD50 (mice [5]): 4.0 mg/kg
CC50 ([6]; reported previously ref 27): 6 µM

O=C1/C(=C/c2ccccc2)CCC/C1=C\c1cccc([N+](=O)[O-])c1 [Compound 2a]
Number of animals demonstrating neurological deficit/number of treated mice (mice [2]; [9]): 2/8
Number of animals demonstrating neurological deficit/number of treated mice (mice [2]; [10]): half or more and 2/4
Neurotoxicity in mice (in words) (mice [2]): Marginal neurotoxicity
CC50 at 24 h [7]: 19 µM

O=C1/C(=C/c2ccc(F)cc2)CCC/C1=C\c1ccc([N+](=O)[O-])cc1 [Compound 3b]
Number of animals demonstrating neurological deficit/number of treated mice (mice [2]; [9]): 1/8
Neurotoxicity in mice (in words) (mice [2]): Marginal neurotoxicity
CC50 at 24 h [7]: > 375 µM

Cc1ccc(/C=C2\CCC/C(=C\c3ccc([N+](=O)[O-])cc3)C2=O)cc1 [Compound 3e]
Number of animals demonstrating neurological deficit/number of treated mice (mice [2]; [10]): half or more and 3/4
CC50 at 24 h [7]: > 280 µM

O=C1/C(=C/c2ccccc2)CCC/C1=C\c1ccc([N+](=O)[O-])cc1 [Compound 3a]
Neurotoxicity in mice (in words) (mice [2]): did not display any neurotoxic symptoms
CC50 at 24 h [7]: 259 µM

COc1cc(/C=C2\CCC/C(=C\c3cccc([N+](=O)[O-])c3)C2=O)cc(OC)c1OC [Compound 2g]
CC50 at 24 h [7]: > 379 µM

COc1ccc(/C=C2\CCC/C(=C\c3ccc([N+](=O)[O-])cc3)C2=O)cc1 [Compound 3f]
CC50 ([4]; reported previously ref 26): > 400 µM
CC50 (HPC pulp cells): > 400 µM
CC50 [8]: > 400 µM
CC50 ([6]; reported previously ref 26): > 400 µM
CC50 (HGF gingival fibroblasts): > 400 µM

O=C1/C(=C/c2ccc(Cl)cc2)CCC/C1=C\c1ccc([N+](=O)[O-])cc1 [Compound 3c]
Neurotoxicity in mice (in words) (mice [1]): did not display any neurotoxic symptoms; also recorded: no neurotoxicity

O=C1CCCC/C1=C\c1ccccc1[N+](=O)[O-] [Compound 4a]
Number of animals demonstrating neurological deficit/number of treated mice (mice [2]; [10]): 1/4
Neurotoxicity in mice (in words) (mice [2]): Marginal neurotoxicity
CC50 at 24 h [7]: 146 µM

CN(C)c1ccc(/C=C2\CCC/C(=C\c3cccc([N+](=O)[O-])c3)C2=O)cc1 [Compound 2d]
Number of animals demonstrating neurological deficit/number of treated mice (mice [2]; [9]): 1/8
Number of animals demonstrating neurological deficit/number of treated mice (mice [2]; [10]): 1/4

Cc1ccc(/C=C2\CCC/C(=C\c3cccc([N+](=O)[O-])c3)C2=O)cc1 [Compound 2e]
Neurotoxicity in mice (in words) (mice [2]): did not display any neurotoxic symptoms
CC50 at 24 h [7]: > 331 µM

O=C1/C(=C/c2ccc(F)cc2)CCC/C1=C\c1cccc([N+](=O)[O-])c1 [Compound 2b]
Number of animals demonstrating neurological deficit/number of treated mice (mice [2]; [9]): 1/8
CC50 at 24 h [7]: 39 µM

O=C1/C(=C/c2ccccc2)CCC/C1=C\c1ccccc1[N+](=O)[O-] [Compound 1a]
Neurotoxicity in mice (in words) (mice [2]): did not display any neurotoxic symptoms
CC50 at 24 h [7]: 45 µM

COc1ccc(/C=C2\CCC/C(=C\c3cccc([N+](=O)[O-])c3)C2=O)cc1 [Compound 2f]
Number of animals demonstrating neurological deficit/number of treated mice (mice [2]; 30 mg/kg intraperitoneally, 0.5 h): 1/4
Neurotoxicity in mice (in words) (mice [2]): Marginal neurotoxicity
CC50 at 24 h [7]: > 262 µM

COc1ccc(/C=C2\CCC/C(=C\c3ccccc3[N+](=O)[O-])C2=O)cc1 [Compound 1f]
CC50 at 24 h [7]: > 395 µM

O=C1/C(=C/c2ccc(Cl)cc2)CCC/C1=C\c1cccc([N+](=O)[O-])c1 [Compound 2c]
CC50 at 24 h [7]: 32 µM

O=C1/C(=C/c2ccc(Cl)cc2)CCC/C1=C\c1ccccc1[N+](=O)[O-] [Compound 1c]
Induction of internucleosomal DNA fragmentation (HL-60 cells): induced the internucleosomal DNA fragmentation
Activation of caspase-3 (caspase-3 in HL-60 cells): concentration-dependent activation of caspase-3
Activation of caspase-3 (caspase-3 in HSC-2 cells): no evidence
Number of animals demonstrating neurological deficit/number of treated mice (mice [2]; 300 mg/kg intraperitoneally, 4 h): half or more
Induction of internucleosomal DNA fragmentation (HSC-2 cells): no evidence

O=C1CCCC/C1=C\c1cccc([N+](=O)[O-])c1 [Compound 4b]
Number of animals demonstrating neurological deficit/number of treated mice (mice [2]; [10]): 1/4
CC50 at 24 h [7]: 60 µM

COc1ccc(/C=C2\CCC/C(=C\c3ccc([N+](=O)[O-])cc3)C2=O)c(OC)c1OC [Compound 5a, 6-(4-Nitrobenzylidene)-2-(2,3,4-trimethoxybenzylidene) cyclohexanone]
Neurotoxicity in mice (in words) (mice [2]): did not display any neurotoxic symptoms

COc1cc(/C=C2\CCC/C(=C\c3ccccc3[N+](=O)[O-])C2=O)cc(OC)c1OC [Compound 1g]
CC50 at 24 h [7]: 53 µM

O=C1/C(=C/c2ccc(F)cc2)CCC/C1=C\c1ccccc1[N+](=O)[O-] [Compound 1b]
CC50 at 24 h [7]: 53 µM

CN(C)c1ccc(/C=C2\CCC/C(=C\c3ccc([N+](=O)[O-])cc3)C2=O)cc1 [Compound 3d]
Number of animals demonstrating neurological deficit/number of treated mice (mice [2]; [9]): 2/8
